EBI2 antag: antagonists of human EBI2 receptor | P32249 | EBI2 beta-arrestin recruitment, luminescence, 7a,25-OHC stimulated | inhibition, % at 5 µM | 0.81% of 360,000 active; in the data active means inhibition above about 38%;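 further: enzyme fragment complementation signal reports receptor beta-arrestin coupling in cells; 0% = agonist plus DMSO wells and 100% = wells without agonist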
MC4R antagonist: antagonists of human melanocortin 4 receptor (MC4R) | MC4R-expressing cells, MTII-stimulated cAMP, LANCE TR-FRET | 0.48% of 360,000 active | P32245 | inhibition, % at 6.5 µM;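 active means inhibition above its plate's cutoff, the mean of tested wells on that plate plus 3 SD, cut at about 29% in these data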;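 further: 0% = Melanotan II alone and 100% = Melanotan II plus saturating MCL0020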
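material = U2OS cells stably expressing human melanocortin 4 receptor (MC4R) | also added = Melanotan II challenge | dosing = single nominal compound dose of 6.5 µM | detection = TR-FRET with Eu-cAMP and labeled anti-cAMP, 671 nm | replication = singlicate | timing = compound 30 min, challenge 1 h, detection 1 h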
MC4R barr agon: human MC4R agonism via beta-arrestin | AID 540308 | P32245 | 0.98% of 360,000 active | U2OS MC4R beta-arrestin complementation, luminescence; percent of melanotan II response, DMSO zero | activation, % at 8.9 µM;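 active means activation above a per-plate cutoff, the mean activation of sample wells on that plate plus 3 SD, cut at about 8% in these data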
m5-HT2A agonist: agonists of mouse serotonin 5-HT2A receptor (HTR2A); P35363; CHO-K1 mHTR2A beta-arrestin complementation, luminescence; percent of 30 µM serotonin response; activation, % at 7.6 µM; 0.66% of 360,000 active;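 active means activation above a run cutoff, the mean activation of all tested compounds plus 3 SD, cut at about 14% in these data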;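 further: 0% = plate median of compound wells and 100% = 30 µM serotonin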
OPRM1 ag: counter-screen for mouse HTR2A agonists: human mu opioid receptor agonists. U2OS OPRM1 beta-arrestin PathHunter, luminescence; DMSO 0%, DAMGO 9.3 µM 100%. shares compounds with m5-HT2A agonist. 5.3% of 2,300 active. activation, % at 9.3 µM. AID 624380;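 active means mean activation above the mean of DMSO-only wells plus 3 SD, cut at about 0.5% in these data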
Target sequence (P35372 whole entry, looked up): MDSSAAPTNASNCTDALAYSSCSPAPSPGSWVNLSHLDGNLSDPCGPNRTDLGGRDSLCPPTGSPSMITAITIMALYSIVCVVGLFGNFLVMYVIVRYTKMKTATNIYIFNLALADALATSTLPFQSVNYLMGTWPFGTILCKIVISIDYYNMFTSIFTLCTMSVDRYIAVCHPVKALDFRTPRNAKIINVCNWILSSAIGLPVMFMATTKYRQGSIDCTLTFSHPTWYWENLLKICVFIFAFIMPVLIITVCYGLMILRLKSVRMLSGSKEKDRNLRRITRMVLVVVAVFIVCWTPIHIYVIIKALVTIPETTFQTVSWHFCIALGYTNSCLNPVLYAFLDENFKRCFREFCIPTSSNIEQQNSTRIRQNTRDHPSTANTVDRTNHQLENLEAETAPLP
m5-HT2A ag conf: mouse HTR2A agonism confirmed; shares compounds with m5-HT2A agonist; CHO-K1 PathHunter beta-arrestin recruitment, luminescence; DMSO 0%, 30 µM serotonin 100%; activation, % at 7.6 µM; 19% of 2,300 active; AID 624381;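 active means mean activation across triplicates above the hit threshold derived in the original primary screen, cut at about 15% in these data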
* marks the source's active call; other numbers are inactive results. Shown are actives, neighbours in structure and some others; about 2.8% of the full set was active somewhere.

For CCOC(=O)C1=C[C@@H](CC)N(S(=O)(=O)c2ccc([N+](=O)[O-])cc2)[C@H]1c1ccccc1 the results were EBI2 antag 4 and m5-HT2A agonist 3.
For CC(C)(C)Sc1ccc(/C=N/O)cc1[N+](=O)[O-] the results were EBI2 antag 0, MC4R antagonist -19, MC4R barr agon 1 and m5-HT2A agonist 1.
O=[N+]([O-])c1ccc2ncnc(N3CCN(Cc4ccc5c(c4)OCO5)CC3)c2c1 was read as EBI2 antag 12, MC4R antagonist 14, MC4R barr agon 0, m5-HT2A agonist 31*, OPRM1 ag 0 and m5-HT2A ag conf 73*.
COc1cccc(CN2CCCN(S(=O)(=O)c3ccc(Br)cc3)CC2)c1 was read as EBI2 antag 11, MC4R antagonist -3, MC4R barr agon 1, m5-HT2A agonist 29*, OPRM1 ag 0 and m5-HT2A ag conf 5.
For O=c1c2ccc(Cl)cc2nc2n1CC/C2=C\c1cccc(O)c1 the results were EBI2 antag 13, MC4R antagonist 12, MC4R barr agon 4 and m5-HT2A agonist 6.
NC1=C(Cl)C(=O)c2ccccc2C1=O was read as EBI2 antag -27, MC4R antagonist -33, MC4R barr agon 0, m5-HT2A agonist 17*, OPRM1 ag 0 and m5-HT2A ag conf -3.
For COc1ccc(C(C)C)cc1-c1cccc2nncn12 the results were EBI2 antag -7, MC4R antagonist 11, MC4R barr agon 0 and m5-HT2A agonist 8.
Screening COc1cccc(-c2nc(CN3CCN(C(=O)c4ccco4)CC3)c(C)o2)c1OC returned EBI2 antag -10, MC4R antagonist -5, MC4R barr agon -1, m5-HT2A agonist 15*, OPRM1 ag -1 and m5-HT2A ag conf 43*.
For O=C(NCc1ccc(Cl)cc1)C1CCN(C(=O)c2ccco2)CC1 the results were EBI2 antag -3, MC4R antagonist 7, MC4R barr agon 0 and m5-HT2A agonist -7.
COc1ccc(-c2c(N)cnc(C(=O)O)c2C)c(OCc2ccccc2)c1OC was read as EBI2 antag 5, MC4R antagonist -5, MC4R barr agon 0 and m5-HT2A agonist -1.
`CCc1cccc(CC)c1NC(=O)COC(=O)C1(C)CC1(Cl)Cl` (configuration not stated) gave EBI2 antag 4, MC4R antagonist -5, MC4R barr agon -2, m5-HT2A agonist 17*, OPRM1 ag -1 and m5-HT2A ag conf -4.
Screening CCOC(=O)C(Cc1ccc(O)c([N+](=O)[O-])c1)N1C(=O)c2ccccc2C1=O (configuration not stated) returned EBI2 antag -5, MC4R antagonist 10, MC4R barr agon -1 and m5-HT2A agonist 1.
For O=C(Nc1ccc(F)cc1)Oc1ccc[nH]c1=O the results were EBI2 antag 0, MC4R antagonist 0, MC4R barr agon -1, m5-HT2A agonist 15*, OPRM1 ag 0 and m5-HT2A ag conf -2.
CC1=C(C(=O)N2CCCCCC2)CC(CC(=O)NCCc2ccccn2)C(=O)N1Cc1ccc(F)cc1 (configuration not stated) was read as EBI2 antag -10 and m5-HT2A agonist 1.
`O=C(Nc1ccc(CN2CCOCC2)cc1)c1ccc2ccccc2c1` gave EBI2 antag -6, MC4R antagonist -3, MC4R barr agon -2 and m5-HT2A agonist -7.
Screening COc1ccc(NC(=O)Cc2nc3ccccc3[nH]2)cc1 returned EBI2 antag -52, MC4R antagonist 0, MC4R barr agon 3, m5-HT2A agonist 85*, OPRM1 ag 0 and m5-HT2A ag conf -2.
Screening COc1ccc2oc(C(=O)OCC(=O)Nc3ccc(NC(C)=O)cc3)c(C)c2c1 returned EBI2 antag 2, MC4R antagonist 1, MC4R barr agon 4 and m5-HT2A agonist 2.
For O=C(C[C@@H]1C[C@@H]2c3cc(NS(=O)(=O)c4ccc(F)cc4)ccc3O[C@@H]2[C@@H](CO)O1)NC1CCCCC1 the results were EBI2 antag 0, MC4R antagonist 8, MC4R barr agon -1 and m5-HT2A agonist 6.
Screening CC(=O)c1cccc(NC(=O)c2ccc3ccccc3c2)c1 returned EBI2 antag 34, MC4R antagonist 4, MC4R barr agon 0 and m5-HT2A agonist 4.
